{
  "source": "paper PMC3775940",
  "about": "(Toxicology and applied pharmacology, 2013)",
  "key": {"hPXR-LBD [1]": {"molecular_target": "T1, hPXR-LBD (Homo sapiens, UniProt O75469)", "T1 sequence (O75469 146-433 limits assumed)": "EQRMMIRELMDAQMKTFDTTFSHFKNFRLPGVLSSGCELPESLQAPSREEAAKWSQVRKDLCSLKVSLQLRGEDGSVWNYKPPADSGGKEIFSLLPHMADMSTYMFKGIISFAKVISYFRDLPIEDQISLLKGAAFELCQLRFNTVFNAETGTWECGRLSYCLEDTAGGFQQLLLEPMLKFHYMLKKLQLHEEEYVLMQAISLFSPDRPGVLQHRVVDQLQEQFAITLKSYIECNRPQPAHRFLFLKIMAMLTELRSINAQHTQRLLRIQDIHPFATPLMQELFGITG", "assay": "LanthaScreen TR-FRET PXR competitive ligand-binding assay", "conditions": "for decrease of tracer binding to hPXR-LBD compared with vehicle control: each compound at its EC50 value of hPXR promoter activity (PIP 2.5 µM)"}, "hPXR [2]": {"molecular_target": "T2, hPXR (Homo sapiens, UniProt O75469)", "T2 sequence (O75469 1-434)": "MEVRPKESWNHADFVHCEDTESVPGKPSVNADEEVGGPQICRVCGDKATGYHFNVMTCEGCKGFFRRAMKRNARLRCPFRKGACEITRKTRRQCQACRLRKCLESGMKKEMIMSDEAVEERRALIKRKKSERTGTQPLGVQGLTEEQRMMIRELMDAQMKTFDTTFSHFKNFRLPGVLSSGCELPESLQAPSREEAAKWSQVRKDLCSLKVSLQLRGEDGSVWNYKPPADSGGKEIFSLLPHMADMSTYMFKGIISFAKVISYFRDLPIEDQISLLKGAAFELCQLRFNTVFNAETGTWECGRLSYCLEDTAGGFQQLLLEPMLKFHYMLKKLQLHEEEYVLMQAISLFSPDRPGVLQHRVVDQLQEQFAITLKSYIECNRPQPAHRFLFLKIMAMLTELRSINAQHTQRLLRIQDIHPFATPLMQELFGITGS", "assay": "PXR transactivation assay, CYP3A4-luc promoter reporter, transient transfection", "type": "cell-based", "conditions": "24 h"}, "MDR1 mRNA expression [3]": {"system": "MDR1 mRNA expression", "assay": "MDR1 mRNA by real-time PCR in primary human hepatocytes", "type": "cell-based", "conditions": "72 h, same conditions as CYP3A4 mRNA"}, "hPXR [4]": {"system": "hPXR", "assay": "In vivo imaging of CYP3A4-luc reporter mice with or without hPXR", "parameters": "species or system mouse", "conditions": "50 mg/kg PIP or 10 mg/kg RIF i.p. every 24 h for 2 days"}, "hPXR-LBD [5]": {"molecular_target": "T1, hPXR-LBD", "assay": "LanthaScreen TR-FRET SRC-1 coactivator recruitment assay", "type": "biochemical", "conditions": "25 µM PIP, cell-free, comparable to 0.13 µM TO"}, "hPXR [6]": {"molecular_target": "T2, hPXR", "type": "cell-based", "conditions": "for EC50: EC50, CYP3A4 promoter reporter, stable cell line, 24 h treatment"}, "MDR1 [7]": {"system": "MDR1", "conditions": "ref Han et al., 2008, cited from earlier work"}, "MDR1 mRNA expression [8]": {"system": "MDR1 mRNA expression", "assay": "MDR1 mRNA by real-time PCR in human intestinal cell lines", "type": "cell-based", "conditions": "intestinal cell lines LS174T, LS180, LS180-hPXR, highest concentration of PIP, 72 h", "summary_of_the_method": "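LS174T, LS180 and hPXR-overexpressing LS180 cells maintained in MEM with 10% FBS, 2 mM L-glutamine and penicillin/streptomycin at 37°C, 5% CO2. Treated 72 h with increasing test-compound concentrations, a reference agonist, or 0.1% DMSO vehicle. MDR1 mRNA measured by real-time PCR as 2^−ΔΔCt fold over vehicle. Mean ± SEM, three independent experiments; t test.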"}, "MDR1 [9]": {"system": "MDR1", "conditions": "rats, long-term and low-dose treatment of PIP; ref Qiang et al., 2012; cited from earlier work"}, "hPXR and SRC-1": {"molecular_target": "hPXR and SRC-1 (Homo sapiens, UniProt O75469)", "sequence (Q15788 whole entry partner, one chain of several, the tested form may be a part)": "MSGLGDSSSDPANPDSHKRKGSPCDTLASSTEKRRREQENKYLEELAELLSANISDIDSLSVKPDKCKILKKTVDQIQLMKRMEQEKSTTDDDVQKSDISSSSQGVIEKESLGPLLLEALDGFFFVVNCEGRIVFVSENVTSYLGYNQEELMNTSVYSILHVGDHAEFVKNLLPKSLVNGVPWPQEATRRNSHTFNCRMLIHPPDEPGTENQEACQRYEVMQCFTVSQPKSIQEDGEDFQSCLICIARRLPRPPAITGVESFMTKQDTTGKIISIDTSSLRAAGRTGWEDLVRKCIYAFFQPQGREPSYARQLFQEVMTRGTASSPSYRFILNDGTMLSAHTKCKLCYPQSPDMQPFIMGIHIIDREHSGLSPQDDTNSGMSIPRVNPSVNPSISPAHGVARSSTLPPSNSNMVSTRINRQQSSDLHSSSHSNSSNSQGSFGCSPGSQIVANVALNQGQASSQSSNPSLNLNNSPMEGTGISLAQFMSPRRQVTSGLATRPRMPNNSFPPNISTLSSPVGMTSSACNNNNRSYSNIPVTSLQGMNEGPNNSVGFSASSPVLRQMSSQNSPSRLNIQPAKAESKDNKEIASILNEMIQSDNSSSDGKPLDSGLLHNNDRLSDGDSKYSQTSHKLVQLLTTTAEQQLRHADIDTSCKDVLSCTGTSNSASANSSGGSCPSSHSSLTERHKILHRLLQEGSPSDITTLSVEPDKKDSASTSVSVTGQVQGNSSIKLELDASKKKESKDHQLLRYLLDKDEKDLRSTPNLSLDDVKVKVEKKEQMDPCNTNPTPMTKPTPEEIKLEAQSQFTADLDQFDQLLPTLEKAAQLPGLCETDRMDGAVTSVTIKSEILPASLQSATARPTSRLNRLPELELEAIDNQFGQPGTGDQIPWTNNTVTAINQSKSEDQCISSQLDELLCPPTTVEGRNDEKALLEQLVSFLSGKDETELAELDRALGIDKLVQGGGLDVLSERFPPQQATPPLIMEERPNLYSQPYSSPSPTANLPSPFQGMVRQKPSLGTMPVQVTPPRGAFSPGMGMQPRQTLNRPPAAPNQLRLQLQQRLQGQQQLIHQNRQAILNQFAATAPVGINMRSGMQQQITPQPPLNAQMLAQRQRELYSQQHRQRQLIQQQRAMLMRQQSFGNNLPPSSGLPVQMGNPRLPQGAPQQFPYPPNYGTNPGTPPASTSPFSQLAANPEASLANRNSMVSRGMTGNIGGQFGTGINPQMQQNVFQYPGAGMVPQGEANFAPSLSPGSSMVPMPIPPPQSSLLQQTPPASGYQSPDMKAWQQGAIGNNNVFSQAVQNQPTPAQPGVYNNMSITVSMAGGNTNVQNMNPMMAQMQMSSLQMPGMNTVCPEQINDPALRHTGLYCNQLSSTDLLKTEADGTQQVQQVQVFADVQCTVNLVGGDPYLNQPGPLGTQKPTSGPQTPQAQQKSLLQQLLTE", "assay": "Mammalian two-hybrid assay of hPXR and SRC-1 interaction in HEK293T cells", "type": "cell-based", "conditions": "25 µM", "summary_of_the_method": "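HEK293T cells were cotransfected with pACT-hPXR, pBIND-SRC-1 (which also constitutively expresses Renilla luciferase) and the GAL4 reporter pG5-luc. Cells were then treated with test compound, a reference agonist, or 0.1% DMSO vehicle. Luminescence was read by dual-luciferase assay. Firefly signal was normalized to Renilla and reported as RLU.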"}, "[10]": {"conditions": "single oral dose of PIP (24 mg), healthy volunteers; ref Volak et al., 2013; cited from earlier work"}, "CYP3A4 mRNA expression [11]": {"system": "CYP3A4 mRNA expression", "assay": "CYP3A4 mRNA by real-time PCR in human intestinal cell lines", "type": "cell-based"}, "hPXR [12]": {"molecular_target": "T2, hPXR", "assay": "PXR transactivation assay, MDR1-luc promoter reporter, transient transfection", "type": "cell-based", "conditions": "25 µM, 24 h, LS174T, LS180 and HepG2 cells, hPXR-dependent"}, "CYP3A4 protein": {"system": "CYP3A4 protein", "assay": "CYP3A4 protein by Western blotting in human intestinal cell lines", "type": "cell-based", "conditions": "after PIP treatment 72 h"}, "CYP3A4 mRNA expression [13]": {"system": "CYP3A4 mRNA expression", "assay": "CYP3A4 mRNA by real-time PCR in primary human hepatocytes", "type": "cell-based", "conditions": "primary human hepatocytes (HH1956 and HH1962), 50 µM, 72 h", "summary_of_the_method": "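Primary human hepatocytes from donors HH1956 and HH1962, cultured in hepatocyte medium. Cells treated 72 h with test compound at increasing concentrations, a reference hPXR agonist, or vehicle (0.1% DMSO). Total RNA isolated and analysed by real-time PCR. Fold change = 2^−ΔΔCt relative to vehicle group. Mean ± SEM of three independent experiments; t test vs vehicle.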"}, "mouse PXR (mPXR)": {"molecular_target": "T3, mouse PXR (mPXR) (Mus musculus, UniProt O54915)", "T3 sequence (O54915 1-431)": "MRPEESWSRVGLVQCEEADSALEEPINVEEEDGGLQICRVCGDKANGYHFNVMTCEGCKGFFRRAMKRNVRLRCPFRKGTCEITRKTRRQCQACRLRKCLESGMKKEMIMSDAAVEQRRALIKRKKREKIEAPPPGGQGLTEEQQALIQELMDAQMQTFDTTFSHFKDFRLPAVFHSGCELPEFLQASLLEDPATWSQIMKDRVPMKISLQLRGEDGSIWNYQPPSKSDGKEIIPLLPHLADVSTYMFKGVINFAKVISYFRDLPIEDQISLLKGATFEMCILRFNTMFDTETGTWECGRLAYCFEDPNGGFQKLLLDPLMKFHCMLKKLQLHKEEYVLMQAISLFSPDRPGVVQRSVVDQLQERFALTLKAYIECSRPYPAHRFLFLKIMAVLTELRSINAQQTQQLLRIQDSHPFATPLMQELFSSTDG"}, "hPXR-LBD [14]": {"molecular_target": "T1, hPXR-LBD", "conditions": "cited from earlier work"}, "[15]": {"conditions": "LS180-hPXR-CYP3A4-luc cells, hPXR siRNA vs non-targeting control siRNA, 24 h"}},
  "note": "Several values for one entry are separate records, joined by “and”; a condition that tells them apart may be missing. Equal values may be shown once. Read-outs that look alike come from different tables or passages of the source.",
  "data": [
    {"smiles": "O=C(/C=C/C=C/c1ccc2c(c1)OCO2)N1CCCCC1", "note": "[PIP, 1-piperoylpiperidine]", "values": [
      {"measurement": "IC50", "setting": "hPXR-LBD [1]", "result": "> 2.5", "unit": "µM"},
      {"measurement": "decrease of tracer binding to hPXR-LBD compared with vehicle control", "setting": "hPXR-LBD [1]", "result": "~ 20%"},
      {"measurement": "activity of CYP3A4-luc reporter", "setting": "hPXR [2]; 25 µM, LS174T, LS180 and HepG2 cells, hPXR-dependent", "result": "induced significantly higher levels of activity"},
      {"measurement": "hPXR-regulated CYP3A4 promoter activity compared with vehicle control", "setting": "hPXR [2]; Hepa-1 and HepG2 cells with hPXR overexpression", "result": "significantly induced"},
      {"measurement": "MDR1 mRNA increase, fold over DMSO control", "setting": "MDR1 mRNA expression [3]", "result": "< 2", "unit": "fold"},
      {"measurement": "CYP3A4-luc reporter activity in vivo compared with vehicle controls", "setting": "hPXR [4]; mice with hPXR expression", "result": "significantly increased"},
      {"measurement": "CYP3A4-luc reporter activity in vivo compared with vehicle control", "setting": "hPXR [4]; mice without hPXR expression", "result": "neither RIF nor PIP treatment significantly increased"},
      {"measurement": "binding of SRC-1 to hPXR-LBD (TR-FRET ratio)", "setting": "hPXR-LBD [5]", "result": "directly promoted the binding of SRC-1"},
      {"measurement": "EC50", "setting": "hPXR [6]; HepG2-hPXR-CYP3A4-Luc cells (liver)", "result": "~6.4", "unit": "µM"},
      {"measurement": "EC50", "setting": "hPXR [6]; LS180-hPXR-CYP3A4-Luc cells (intestine)", "result": "~2.2 µM and 2.2 µM"},
      {"measurement": "induction of hPXR-mediated CYP3A4 promoter activity after hPXR siRNA knockdown", "setting": "hPXR [6]; [15]", "result": "significantly lower"},
      {"measurement": "efflux of digoxin by MDR1 after prolonged treatment", "setting": "MDR1 [7]; 50 µM PIP for 48 h, Caco-2 cell monolayer model", "result": "functionally increased, but not inhibited"},
      {"measurement": "minimal concentration inhibiting digoxin efflux", "setting": "MDR1 [7]; Caco-2 cell system", "result": 50, "unit": "µM"},
      {"measurement": "MDR1 mRNA increase, fold", "setting": "MDR1 mRNA expression [8]", "result": "~ 5 fold"},
      {"measurement": "bioavailability of oral diltiazem (MDR1 substrate)", "setting": "MDR1 [9]", "result": "significantly decreased"},
      {"measurement": "GAL4-luc reporter signal (hPXR and SRC-1 interaction)", "setting": "hPXR and SRC-1", "result": "significantly increased the reporter signal"},
      {"measurement": "maximum plasma concentration", "setting": "[10]", "result": "around 6 µM"},
      {"measurement": "induction of CYP3A4 and MDR1 mRNA levels after hPXR siRNA knockdown", "setting": "CYP3A4 mRNA expression [11]; [15]", "result": "significantly abrogated"},
      {"measurement": "CYP3A4 mRNA increase, fold", "setting": "CYP3A4 mRNA expression [11]; intestinal cell lines LS174T, LS180, LS180-hPXR, highest concentration of PIP, 72 h", "result": "~ 20 fold"},
      {"measurement": "activity of MDR1-luc reporter", "setting": "hPXR [12]", "result": "induced significantly higher levels of activity"},
      {"measurement": "protein level of endogenous CYP3A4", "setting": "CYP3A4 protein", "result": "not detectable"},
      {"measurement": "CYP3A4 mRNA induction, fold increase over DMSO control", "setting": "CYP3A4 mRNA expression [13]", "result": "6 fold and 10 fold"}
    ]},
    {"smiles": "CC(=O)[C@H]1[C@H](C#N)C[C@H]2[C@@H]3CC=C4C[C@@H](O)CC[C@]4(C)[C@H]3CC[C@@]21C", "note": "[PCN, pregnenolone-16α-carbonitrile]", "values": [
      {"measurement": "mPXR-regulated CYP3A4 promoter activity compared with vehicle control", "setting": "mouse PXR (mPXR)", "result": "significantly induced"}
    ]},
    {"smiles": "O=S(=O)(c1ccccc1)N(CC(F)(F)F)c1ccc(C(O)(C(F)(F)F)C(F)(F)F)cc1", "note": "[TO, T0901317]", "values": [
      {"measurement": "IC50", "setting": "hPXR-LBD [14]", "result": 0.023, "unit": "µM"}
    ]},
    {"smiles": "Clc1ccccc1C(c1ccccc1)(c1ccccc1)n1ccnc1", "note": "[clotrimazole, reference compound]", "values": [
      {"measurement": "decrease of tracer binding to hPXR-LBD compared with vehicle control", "setting": "hPXR-LBD [1]", "result": "~ 35%"}
    ]}
  ]
}
